Here are results for 1 compound from ChEMBL document CHEMBL4619773, “Chemoreactive-Inspired Discovery of Influenza A Virus Dual Inhibitor to Block Hemagglutinin-Mediated Adsorption and Membrane Fusion” (J Med Chem, 2020).

Calls of active or inactive are those of the source. No cut-off for these calls is given here. Bounds are passed on as bounds.

Data set [1] can be described thus: Cumulative drug excretion in rat feces at 3.5 mg/kg, po administered as single dose measured after 72 hrs. It is filed as ADME, organism-based. Conditions: faeces, read-out: Drug excretion. An outline of the steps:
(§1)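 Single oral (gavage, 0.5% CMC-Na) or iv (tail vein, PEG400) dosing was given to male Kunming mice or Sprague Dawley rats held in metabolic cages. Urine and feces were collected at intervals to 72 h. Feces were dried, ground and homogenized in water (1:9 w/v). Samples were precipitated with acetonitrile containing internal standard and analysed by LC-MS/MS.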

Data set [2] can be described thus: Half life in rat at 3.5 mg/kg , po administered as single dose. The class given is ADME, organism-based. Conditions: in vivo. An outline of the steps:
(§2)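 Male Kunming mice (20-25 g) and male Sprague Dawley rats (180-220 g) were fasted 12 h before dosing. Oral dosing was by gavage as a suspension in 0.5% sodium carboxymethyl cellulose; iv dosing was via tail vein in PEG400. Serial plasma samples were taken to 24 h, protein-precipitated with acetonitrile plus N-CH3 internal standard, and quantified by LC-MS/MS (n=3). Bioavailability = AUCoral/AUCiv.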

For data set [3], the system named is Influenza A virus. The experiment in a line: Antiviral activity against Influenza A virus (A/Puerto Rico/8/1934(H1N1)) infected in Kunming mouse assessed as decrease in lung TNFalpha level at 5 to 10 mg/kg/day, po starting 4 hrs after viral challenge and continued for 4 days by ELISA. It is filed as functional, organism-based. An outline of the steps: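 Four-week-old female Kunming mice received PR8 intranasally (500 PFU/mouse in 40 µL PBS) and were then dosed once daily orally or intranasally. Lungs were collected on day 4, and TNF-α and IL-6 in lung tissue were measured by ELISA.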

The test system of data set [4] is Influenza A virus. The experiment in a line: Antiviral activity against Influenza A virus (A/Puerto Rico/8/1934(H1N1)) infected in MDCK cells incubated for 3 days by crystal violet staining based plaque assay. It is filed as functional, organism-based. The conditions noted are these: 72 h. Put shortly:
(§3)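 Confluent MDCK monolayers were exposed to 10-fold serial virus dilutions for 1 h at 37 °C, then washed. The overlay was DMEM with 1.5% agarose, 0.02% DEAE-dextran and 1 µg/ml TPCK-trypsin. After 3 days at 37 °C in 5% CO2, cells were fixed with 0.05% glutaraldehyde, stained with 1% crystal violet in 20% ethanol, and plaques were counted.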

In data set [5] the target is Hemagglutinin (Influenza A virus (A/Puerto Rico/8/1934(H1N1))) (UniProt P03452). Nature of the data set: Inhibition of Hemagglutinin in Influenza A virus (A/Puerto Rico/8/1934(H1N1))/H1N1 pseudovirus infected in 293FT cells assessed as reduction in virus infection at 50 ug/ml pre-treated with virus before infection and measured after 48 hrs by inverted fluorescence microscopy. It is filed as cell-based. Put shortly:
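PR8 pseudoviruses (IAV-GFP) carrying wild-type HA or a mutant HA (T30N/E233D/T359A or T359A) were made in 293FT cells by co-transfecting HA, NA, HIV backbone and GFP reporter plasmids, and supernatants were harvested at 48 h. Pseudovirus was pretreated with compound at 50 µg/ml for 1 h at 37 °C before infection. Infected GFP-positive cells were viewed by fluorescence microscopy 48 h p.i.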

Data set [6] shares this target. The experiment in a line: Inhibition of trypsin-mediated cleavage of Influenza A virus (A/Puerto Rico/8/1934(H1N1)) Hemagglutinin (HA0) at 50 ug/ml incubated for 30 mins by Coomassie blue fast staining and SDS-PAGE gel based trypsin susceptibility assay. Put shortly:
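About 5 µg PR8 HA protein was preincubated with about 50 µg/ml compound for 30 min at RT; controls received 2% DMSO. Samples were acidified with 1 M sodium acetate pH 5.0 (one kept at pH 7.0) for 20 min at 37 °C, then neutralized with 200 mM Tris pH 8.5. TPCK-trypsin was added at 1:50 by mass for 30 min at 37 °C. Samples were run on non-reducing 12% SDS-PAGE with Coomassie staining.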

A short description of data set [7]: Cmax in rat at 3.5 mg/kg , po administered as single dose. It is filed as ADME, organism-based. On the set-up: dose 3.5 mg/kg, route oral. Conditions: in vivo. An outline of the steps: as §2
Data set [8] is described as follows: Cumulative drug excretion in mouse urine at 5 mg/kg, po administered as single dose measured after 72 hrs. The class given is ADME, organism-based. The conditions noted are these: read-out: Drug excretion. An outline of the steps:
as §1

A short description of data set [9]: AUC (0 to t) in mouse at 5 mg/kg, po administered as single dose. It is filed as ADME, organism-based. The conditions noted are these: in vivo. An outline of the steps:
as §2

For data set [10], the system named is Influenza A virus. Nature of the data set: Antiviral activity against Influenza A virus (A/California/04/2009(H1N1)) infected in MDCK cells by HA assay. The class given is functional, organism-based. An outline of the steps:
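MDCK cells were infected at high moi (≈3.0 PFU/cell). Virus-containing supernatants were serially diluted 2-fold and mixed with an equal volume of 1% chicken red blood cells. After 60 min at 4 °C, wells were scored for button sedimentation versus opaque agglutination to give titers.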

Data set [11] relates to Influenza A virus. The experiment in a line: Antiviral activity against Influenza A virus (A/Aichi/2/1968(H3N2)) infected in MDCK cells incubated for 3 days by crystal violet staining based plaque assay. It is filed as functional, organism-based. The conditions noted are these: 72 h. Put shortly: as §3
Data set [12] in a line: Toxicity in Kunming mouse assessed as effect on creatinine level at 5 to 10 mg/kg/day, po for 7 days. The class given is organism-based. The conditions noted are these: in vivo, 168 h. An outline of the steps:
(§4)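 Male Kunming mice (20–25 g) received compound orally at 5 or 10 mg/kg/day, suspended in 0.5% sodium carboxymethyl cellulose, once daily for 7 days; controls received vehicle. Serum was collected under isoflurane 24 h after the last dose. AST, ALT, CR, BUN, LDH, CK and CK-MB were measured with commercial kits.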

Data set [13] is described as follows: Toxicity in Kunming mouse assessed as effect on CK-MB level at 5 to 10 mg/kg/day, po for 7 days. The class given is organism-based. The conditions noted are these: in vivo, 168 h. Put shortly: as §4
Data set [14] is described as follows: Half life in rat at 0.35 mg/kg /kg, iv administered as single dose. The class given is ADME, organism-based. The conditions noted are these: in vivo. An outline of the steps: as §2
In the next data set the test system is Influenza A virus H3N2. Nature of the data set: Antiviral activity against Influenza A virus H3N2 (A/swine/Minnesota/02719/2009) infected in MDCK cells incubated for 3 days by crystal violet staining based plaque assay. The class given is functional, organism-based. Conditions: 72 h. An outline of the steps:
as §3

For data set [15], the system named is Influenza A virus. Nature of the data set: Antiviral activity against Influenza A virus (A/Puerto Rico/8/1934(H1N1)) infected in MDCK cells pre-incubated for 1 hr before assay and incubated for 3 days by crystal violet staining based plaque assay. It is filed as functional, organism-based. An outline of the steps: as §3
Data set [16] deals with Hemagglutinin (Influenza A virus (A/Puerto Rico/8/1934(H1N1))) (UniProt P03452). Nature of the data set: Inhibition of conformational changes in Influenza A virus (A/Puerto Rico/8/1934(H1N1)) Hemagglutinin assessed as increase in retention amount of HA1 subunit on HA proteins at 25 to 50 ug/ml added before acidification incubated for 1 hr by conformational change inhibition assay. An outline of the steps:
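C-terminal biotinylated H1/PR8 HA (0.2 µg/ml) was captured on streptavidin plates for 1 h at RT. Compound (50, 25, 12.5 µg/ml) was added for 1 h, then 1 M acetate pH 5.25 for 20 min. 2.5 mM DTT was applied for 60 min to remove HA1 from postfusion HA. Retained HA1 was detected with anti-HA1 head antibody and HRP secondary, read as A450 with TMB.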

A short description of data set [17]: Selectivity index, ratio of CC50 for cytotoxicity in dog MDCK cells assessed as reduction in cell viability incubated for 48 hrs by crystal violet staining based assay to […] in dog MDCK cells assessed as reduction in cell viability incubated for 48 hrs by crystal violet staining based assay.
Data set [18] concerns Influenza A virus. The experiment in a line: Antiviral activity against Influenza A virus (A/Puerto Rico/8/1934(H1N1)) infected in Kunming mouse assessed as improvement in body weight at 5 to 10 mg/kg/day, po starting 4 hrs after viral challenge and continued for 7 days and measured up to day 14 by plaque assay. The class given is functional, organism-based. Put shortly:
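Groups of 10 female Kunming mice were infected intranasally with PR8 (1000 PFU/mouse) on day 0 and dosed once daily for seven days. Weight and clinical signs were recorded daily. Mice losing more than 25% of pre-infection weight were scored dead and euthanized; survivors were killed on day 14.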

Hemagglutinin (Influenza A virus (A/Puerto Rico/8/1934(H1N1))), sequence (P03452 whole entry, the tested form may be a part): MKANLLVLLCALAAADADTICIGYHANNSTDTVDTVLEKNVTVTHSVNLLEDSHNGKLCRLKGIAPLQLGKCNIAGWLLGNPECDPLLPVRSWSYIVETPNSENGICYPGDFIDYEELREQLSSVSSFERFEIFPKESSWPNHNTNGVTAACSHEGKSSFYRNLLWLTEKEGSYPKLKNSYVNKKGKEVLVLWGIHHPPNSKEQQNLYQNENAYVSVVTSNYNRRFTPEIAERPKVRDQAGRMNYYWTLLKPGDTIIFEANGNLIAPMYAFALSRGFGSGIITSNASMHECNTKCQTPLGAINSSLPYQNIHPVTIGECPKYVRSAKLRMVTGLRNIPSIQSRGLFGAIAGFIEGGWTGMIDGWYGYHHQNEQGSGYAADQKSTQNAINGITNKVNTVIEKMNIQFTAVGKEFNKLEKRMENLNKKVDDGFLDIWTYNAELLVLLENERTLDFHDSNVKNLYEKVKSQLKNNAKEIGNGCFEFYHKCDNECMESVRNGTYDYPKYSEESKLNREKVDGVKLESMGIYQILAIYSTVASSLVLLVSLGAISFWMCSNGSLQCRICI

As for `CC(=O)c1cc(C)c(O)c(Cc2[nH]c3ccccc3c2Cc2c(O)c(C)cc(C(C)=O)c2O)c1O`, the results for the dose excreted at 72 h in data set [1] and in [8] were 96.4% and 0.03%, respectively. The half-life in data set [2] is 3.3 h; in data set [14], 4.8 h. Besides, the outcome in the data set with Influenza A virus [3] and in the data set on Influenza A virus [18] was Active. In addition, the concentration for half-maximal inhibition (IC50) with Influenza A virus [4], in the data set on Influenza A virus [11] and in the data set with Influenza A virus H3N2 was below 13 µg/mL throughout. The inhibition result in data set [5] and in data set [16] was “Active” in each case. Moreover, the inhibition entry in [6] is “inactive”. This compound also gave a Cmax in data set [7] of 287 ng/mL. The AUC(0-t) in [9] stood at 152 ng·h/mL. In addition, the Activity result with Influenza A virus [10] is “Dose-dependent effect”; in data set [12] it was “Non-Toxic”; in data set [13], “Non-Toxic”; in the data set with Influenza A virus [15], “Dose-dependent effect”. The “Ratio CC50/IC50” value in [17] amounted to 55.8.
